MrgX1 ag – human MrgX1 receptor agonism, primary screen | Q96LB2 | MrgX1-HEK293 cells, Fluo-4 calcium fluorescence, agonist mode; stronger effect = higher value | B-score at 10 µM | actives 0.44% (n = 310,000);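 active = calcium response B-score plate-corrected fluorescence ratio at least 3 library SD, with starting fluorescence B-score inside 5 SD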
Target sequence (Q96LB2 whole entry, looked up): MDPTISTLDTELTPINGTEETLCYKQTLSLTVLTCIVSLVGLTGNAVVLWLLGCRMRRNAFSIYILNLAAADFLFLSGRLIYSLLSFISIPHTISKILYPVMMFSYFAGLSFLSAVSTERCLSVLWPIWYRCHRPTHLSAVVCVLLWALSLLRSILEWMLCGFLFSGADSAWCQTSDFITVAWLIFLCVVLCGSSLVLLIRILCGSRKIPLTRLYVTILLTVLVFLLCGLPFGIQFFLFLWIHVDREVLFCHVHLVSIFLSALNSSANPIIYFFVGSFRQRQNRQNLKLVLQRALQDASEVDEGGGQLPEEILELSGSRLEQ
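Material: MrgX1-expressing HEK293 cells; input: 15,000 cells per well; doses: test compound given as first of three sequential additions; schedule: overnight plating before 1 h dye loading; technique: Fluo-4 NW calcium-flux fluorescence, kinetic read; evaluation: baseline-normalised fluorescence change ratio, B-scored; control set: plate-wise positive and negative controls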
RGS4 inh – inhibitors of human RGS4; P49798; HEK293 M3R/RGS4 inducible, Fluo-4 calcium flux; stronger effect = higher value; triggered by carbachol at its EC20; B-score at 10 µM; actives 0.45% (n = 310,000);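 active = B-score, a plate-corrected calcium signal, over three deviations above library mean, with baseline fluorescence within five deviations of library mean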;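 note: RGS4 expression induced by doxycycline in cells with stable M3 receptor; B-score is computed from the integrated fluorescence ratio over baseline after carbachol; higher B-score means a larger calcium signal and so more RGS4 inhibition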
Target sequence (P49798 whole entry, looked up): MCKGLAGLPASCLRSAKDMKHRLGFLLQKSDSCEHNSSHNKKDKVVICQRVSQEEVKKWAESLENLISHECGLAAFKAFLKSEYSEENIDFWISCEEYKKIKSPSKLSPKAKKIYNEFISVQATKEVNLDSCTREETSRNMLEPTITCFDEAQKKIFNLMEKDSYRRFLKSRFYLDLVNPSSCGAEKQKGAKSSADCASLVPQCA
MrgX1 antagonist – antagonists of human MrgX1 receptor. Q96LB2. MRGX1-HEK293 calcium flux, Fluo-4, BAM8-22 antagonism; stronger effect = lower value. B-score at 10 µM. actives 1.3% (n = 310,000). AID 588676;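 active = calcium-response B-score plate-corrected more than 3 library SD below zero, starting fluorescence within 5 deviations, no agonist response on first addition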;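 note: peak minus trough fluorescence over baseline after final BAM8-22 challenge near maximal dose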
RGS4 act – potentiators or activators of RGS4. actives 0.92% (n = 310,000). AID 463111. B-score at 10 µM. HEK293 M3R/inducible RGS4, carbachol calcium flux Fluo4; stronger effect = lower value;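 active = B-score of the integrated calcium signal more than 4 SD below the library mean, with starting fluorescence not abnormally high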;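 note: negative B-score means reduced calcium response which marks RGS4 activation or potentiation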
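Material: M3R-expressing HEK293 line, RGS4 induced by doxycycline | Schedule: Overnight RGS4 induction, 30 min dye load 37 °C, 20 min compound RT | Measured by: Fluo4 fluorescence kinetic imaging of calcium | Read-out: Integrated calcium ratio converted to B score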
MrgX1 allo act – allosterically activates human MrgX1 receptor signaling | MrgX1-HEK293, Fluo-4 calcium flux, FDSS; stronger effect = higher value | actives 0.63% (n = 310,000) | Q96LB2 | AID 588675 | B-score at 10 µM;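 active = plate-corrected calcium response at least 3 library SD above typical, normal starting fluorescence, not activating the receptor alone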;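 note: compound read alongside a low EC10 to EC30 dose of BAM8-22 agonist; peak minus trough fluorescence over baseline measured at the second addition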
Large screens that a line does not name were inactive. Sampled rows, rich in hits. Any-hit rate of the full collection: about 3.5%.

CCOC(=O)C(C)/C(C)=N\Nc1ccc([N+](=O)[O-])cc1[N+](=O)[O-] (stereo unspecified)	none
Cc1ccccc1OCc1nnc(SCC(=O)Nc2ccc(N3CCOCC3)cc2)n1C	none
Cc1ccc(S(=O)(=O)Oc2ccc(/C=C3/C(=N)N4C(=NC3=O)SN=C4S(C)(=O)=O)cc2)cc1	MrgX1 allo act 17
O=C1S/C(=C\c2ccc(O)c([N+](=O)[O-])c2)C(=O)N1Cc1cccc([N+](=O)[O-])c1	none
Cc1ccc(-c2cc(C(=O)N/N=C/c3c(C)nn(-c4ccccc4)c3C)n[nH]2)s1	RGS4 act -7.7 (no result: MrgX1 ag, MrgX1 antagonist, MrgX1 allo act)
CN(C)N=C1c2cc(S(=O)(=O)N(C)C)ccc2-c2ccc(S(=O)(=O)N(C)C)cc21	none
Cc1ccc(OCc2cc(C(=O)NC3CCc4ccccc43)no2)cn1 (stereo unspecified)	MrgX1 antagonist -4.7
O=C(COC(=O)c1cccc(O)c1)NCc1ccc2c(c1)OCO2	none
CCC(C(=O)NCCc1c[nH]c2cc(OC)ccc12)c1ccccc1 (stereo unspecified)	none
CCOC(=O)c1cnc(SC)nc1Oc1cccc(NC(=O)c2ccc(Cl)cc2)c1	none
COc1ccccc1N1CCN(C(=O)CCC(=O)Nc2nnc(CC(C)C)s2)CC1	none
O=C1CSC(=Nc2ccccc2[N+](=O)[O-])N1	MrgX1 antagonist -4.6
O=C(Nc1ccccc1C(=O)Nc1ccncc1)c1cccc([N+](=O)[O-])c1	none
NS(=O)(=O)c1ccc(CCNCc2ccccc2OCc2ccc(F)cc2)cc1	MrgX1 antagonist -4.8
Cc1ccc(S(=O)(=O)N(CC(=O)Nc2cccc(N(C)S(C)(=O)=O)c2)c2ccc(Cl)c(Cl)c2)cc1	RGS4 act -11
Cc1c(Cc2ccccc2)c(=O)oc2c(C)c(OCC(=O)N[C@@H](Cc3ccccc3)C(=O)O)ccc12	none
O=C(Nc1cccc2cccnc12)C1CCCC1	none
COc1ccc(CN(CC(=O)NCc2ccccc2)C(=O)CCC(=O)Nc2nccs2)cc1	MrgX1 allo act 12
Cc1cc(C)c2c(c1)c1nnc(SCCN3CCCCC3)nc1n2C	none (no result: MrgX1 ag, MrgX1 antagonist, MrgX1 allo act)
CC(=O)NCC1CCN(C(=O)C2CCC(=O)N(CCc3cccc(F)c3)C2)CC1 (stereo unspecified)	none
OCCOCCN1CCN(C2=Nc3ccccc3Sc3ccccc32)CC1	none
CCOC(=O)C1=C(COC(=O)/C=C/c2cccc(OC)c2)NC(=O)NC1C (stereo unspecified)	RGS4 act -6.96
CC(C)CC(OC(=O)CC1Sc2ccccc2NC1=O)C(=O)NC1CCCC1 (stereo unspecified)	none
O=C(Nc1cccnc1)c1cccc(S(=O)(=O)N2CCc3ccccc32)c1	none
CSc1ncccc1C(=O)Nc1nccs1	none
CCc1nc(N2CCN(C(=O)c3ccco3)CC2)c2c3c(sc2n1)CCCC3	none
COc1cccc2sc(N(CCN(C)C)C(=O)c3ccc4c(c3)CCCC4)nc12	MrgX1 allo act 6.7
CCCCOc1ccc(C(O)(CC)CCN2CCOCC2)cc1 (stereo unspecified)	MrgX1 antagonist -6.3
Cc1cccc(Oc2ncnc(N)c2[N+](=O)[O-])c1C	none
CC(C)c1ccccc1NC(=O)CNCCOc1ccccc1F	RGS4 act -7.2
O=C(Nc1ccc(-c2nc3ccccc3s2)c(OC(=O)c2ccccc2)c1)c1ccccc1	MrgX1 antagonist -4.8
COCc1c(C#N)c(NCCc2ccccc2)nc(C)c1[N+](=O)[O-]	MrgX1 antagonist -6.27
O=C(Nc1cccc(S(=O)(=O)NC2=NCCC2)c1)c1cc(-c2ccco2)nc2ccccc12	none
Cn1c(SCc2cc([N+](=O)[O-])cc3c2OCOC3)nnc1-c1ccccn1	none
CCOC(=O)C1CCCN(C(=O)/C(=C/c2ccco2)NC(=O)c2ccccc2)C1 (stereo unspecified)	RGS4 act -7.03
O=C(OCc1cccc(C(F)(F)F)c1)c1cc(S(=O)(=O)N2CCOCC2)ccc1F	none
CCCC[n+]1c2ccccc2cc2ccccc21	MrgX1 ag 32.1
COc1cccc(NC(=O)c2cc3ccccc3o/c2=N\O)c1	MrgX1 ag 27
Cc1coc2c(C)c3oc(=O)c(CCC(=O)NCc4ccccn4)c(C)c3cc12	none
N#CC1=C(SCC(=O)NC2CC2)NC(=O)C(C#N)C12CCCCC2 (stereo unspecified)	none
O=C(N/N=C/c1c[nH]c2ccccc12)c1cc(-c2ccc(-c3ccccc3)cc2)n[nH]1	none
CCCCC1=CC2=C(c3ccco3)C(=O)C(C)(OC(=O)c3ccc(OC)cc3)C(=O)C2=CN1Cc1ccc(OC)cc1 (stereo unspecified)	none (no result: MrgX1 ag, MrgX1 antagonist, MrgX1 allo act)
N#C/C(=C\c1ccc(Sc2nc3ccccc3[nH]2)o1)c1ccccc1	MrgX1 antagonist -4.8
Cn1cnc(S(=O)(=O)N2CCN(c3cccc(Cl)c3)CC2)c1	none
COc1ccc(N(C)C(=O)C2CCN(S(=O)(=O)c3cccc4nonc34)CC2)c(OC)c1	none
OCCC1CN(Cc2nc(-c3ccccc3)cs2)CCN1C1CCCC1 (stereo unspecified)	RGS4 act -7.18
N#CC1=C(N)n2c(s/c(=C\c3cccs3)c2=O)=C(C#N)C1c1cccs1 (stereo unspecified)	MrgX1 antagonist -7.4
Cc1ccc(-c2noc(CN(C)C(=O)c3ccc(Br)o3)n2)cc1	none
O=C(CSc1nc(-c2ccccc2)nn1C(=O)c1ccccc1)Nc1cccc([N+](=O)[O-])c1	MrgX1 antagonist -4.79
Cc1ccc(NC2=C(N3CCCCC3)C(=O)c3ccccc3C2=O)cc1	none
CCCc1cc(-c2nc(N)ncc2-c2ccc3c(c2)OCCCO3)c(O)cc1OC	RGS4 act -9.2
CCOC(=O)C1=C(Cc2ccc(C)cc2)C(=O)c2ccccc2C1=O	MrgX1 ag 86.1
CCCCN(CC)S(=O)(=O)c1ccc(C(=O)Nc2nnc(-c3cccs3)o2)cc1	MrgX1 ag 33
COc1ccccc1NS(=O)(=O)c1cc([N+](=O)[O-])ccc1N/N=C/c1sc(N2CCOCC2)nc1-c1ccccc1	MrgX1 antagonist -8.03
O=C(CC1SC(=Nc2ccccc2)N(CCCO)C1=O)Nc1ccc(Cl)cc1 (stereo unspecified)	MrgX1 antagonist -4.6, RGS4 act -9.1
COc1ccc(N2C(=O)[C@@H]3[C@H](C2=O)[C@H]2c4ccccc4C=CN2[C@@H]3C(=O)Nc2ccccc2)cc1	MrgX1 antagonist -7.13 (no result: RGS4 inh, RGS4 act)
Cc1cccc(NS(=O)(=O)c2ccc(NC(=O)CN(c3cc([N+](=O)[O-])ccc3C)S(C)(=O)=O)cc2)c1	RGS4 inh 6.57
O=C(CO/N=C1\CCCc2nonc21)Nc1ccc(Br)cc1	none
CC(NC(=O)Cn1cccc1)c1ccccc1 (stereo unspecified)	none
CC(=O)c1ccc(Nc2cc(C)nc3c(C)cccc23)cc1	none
Cn1nc(C(F)(F)F)c(-c2ccc(F)cc2)c1NC(=O)Nc1ccc(F)cc1	MrgX1 antagonist -5.4
COc1ccc2[nH]c(C)cc(=O)c2c1	none
Cc1cccc(C)c1NC(=O)C1C2C=CC(C2)C1C(=O)O (stereo unspecified)	none
O=C1ON=C(c2ccc(Cl)cc2)/C1=C/c1ccc(O)cc1	MrgX1 ag 34
O=C(NCCc1ccccc1)C(c1cccs1)N(C(=O)c1csnn1)C1CC1 (stereo unspecified)	none
O=C(/C(=C(\[O-])c1ccccc1)[n+]1ccc2ccccc2c1)c1ccc([N+](=O)[O-])cc1	MrgX1 antagonist -5.65
Cc1nn(C)c(Cl)c1C(N)=O	none
COc1ccc2c(C(=O)CCl)c[nH]c2c1	none

Screens: PubChem BioAssay, Johns Hopkins Ion Channel Center
